# Assay results: ChEMBL document CHEMBL2396643, “Discovery of a small molecular compound simultaneously targeting RXR and HADC: design, synthesis, molecular docking and bioassay” (Bioorg Med Chem Lett, 2013)
# Experiments:
# [1] = Cytotoxicity against human Hep3B cells assessed as growth inhibition after 72 hrs by MTT assay; type: functional, cell-based, Hep 3B2
# Histone deacetylase = experiment: Inhibition of HDAC isolated from human HeLa cell nuclear extract after 30 mins by fluorescence assay; type: protein assay
# [2] = biological target: T1, Histone deacetylase (Homo sapiens) (UniProt Q13547+O15379+Q9UBN7+Q92769+Q9UQL6+Q8WUI4+Q9BY41+Q96DB2+P56524+Q9UKV0+Q969S8); experiment: Inhibition of HDAC in human HL60 cells assessed as increase in p21 WAF1/CIP1 level after 48 hrs by Western blot analysis; type: cell-based; settings: HL-60
# Method in brief: (§1)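 About 1 × 10⁷ HL60 cells exposed to compound or SAHA for 48 h. Nuclear protein extracted, equal protein amounts resolved on 10–15% SDS–PAGE and blotted to PVDF. Probed for acetylated H3 and p21WAF1/CIP1, with histone H3 and β-actin as loading controls. ECL detection on X-ray film, densitometry relative to control.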
# [3] = Cytotoxicity against human GBC-SD cells assessed as growth inhibition after 72 hrs by MTT assay; type: functional, cell-based
# [4] = biological target: T1, Histone deacetylase (Homo sapiens); experiment: Inhibition of HDAC in human HL60 cells using Boc-Lys(Ac)-pNA as substrate incubated for 24 hrs prior to substrate addition measured after 90 mins by fluorescence assay; type: cell-based; settings: HL-60
# Method in brief: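 HL60 cells exposed to a range of compound concentrations or SAHA for 24 h, then lysed and protein measured by BCA. Lysates incubated with Boc-Lys(Ac)-pNA (10 mM) in HDAC assay buffer for 90 min at 37 °C. Lysine Developer added and incubated 30 min at 37 °C before plate-reader readout. Mean ± SD of three determinations.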
# [5] = biological target: T1, Histone deacetylase (Homo sapiens); experiment: Inhibition of HDAC in human HL60 cells assessed as increase in acetylated H3 level after 48 hrs by Western blot analysis; type: cell-based; settings: HL-60; method in brief: as §1
# A549 = experiment: Cytotoxicity against human A549 cells assessed as growth inhibition after 72 hrs by MTT assay; type: functional, cell-based; settings: A549, 72 h
# A549/SAHA = experiment: cells; settings: Homo sapiens, 48 h
# KB [6] = experiment: Cytotoxicity against human KB cells assessed as growth inhibition after 72 hrs by MTT assay; type: functional, cell-based
# Method in brief: (§2)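 Cells seeded at 3000 per well and exposed to diluted compounds, with bexarotene and SAHA as positive controls, for 48 h (drug-resistant cells) or 72 h (parental cells). Final DMSO 0.1%. Cell number determined by MTT dye per manufacturer instructions.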
# KB [7] = experiment: Cytotoxicity against bexarotene-resistant human KB cells assessed as growth inhibition after 48 hrs by MTT assay; type: functional, cell-based; method in brief: as §2
# [8] = biological target: T2, Retinoic acid receptor RXR-alpha (Homo sapiens, UniProt P19793); experiment: Transactivation of human RXRalpha transfected in human 293 cells after 48 hrs by dual-luciferase reporter gene assay; type: cell-based, HEK293
# T2 sequence (P19793 whole entry): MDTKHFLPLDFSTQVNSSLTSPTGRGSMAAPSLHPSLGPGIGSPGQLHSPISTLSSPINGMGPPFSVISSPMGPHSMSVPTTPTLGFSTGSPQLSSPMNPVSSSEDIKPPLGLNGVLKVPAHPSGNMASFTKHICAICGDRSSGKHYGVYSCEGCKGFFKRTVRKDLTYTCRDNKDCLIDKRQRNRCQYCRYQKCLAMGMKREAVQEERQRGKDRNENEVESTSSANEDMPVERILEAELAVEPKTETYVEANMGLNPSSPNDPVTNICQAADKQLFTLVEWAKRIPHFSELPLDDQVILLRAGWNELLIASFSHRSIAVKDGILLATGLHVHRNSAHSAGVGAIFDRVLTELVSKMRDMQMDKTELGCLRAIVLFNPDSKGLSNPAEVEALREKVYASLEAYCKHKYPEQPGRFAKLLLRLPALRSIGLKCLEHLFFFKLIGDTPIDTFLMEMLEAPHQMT
# HGC-27 = experiment: Cytotoxicity against human HGC27 cells assessed as growth inhibition after 72 hrs by MTT assay; type: functional, cell-based; settings: HGC-27, 72 h
# DU-145 = experiment: Cytotoxicity against human DU145 cells assessed as growth inhibition after 72 hrs by MTT assay; type: functional, cell-based; settings: DU-145, 72 h
# Method in brief: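 Seeded at 3000 cells/well and incubated with diluted compounds, with bexarotene and SAHA as positive controls, for 72 h. Final DMSO 0.1%. Remaining cells quantified with MTT dye per manufacturer instructions.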
IC50 (Histone deacetylase) [µM],inhibition [2],inhibition [4],inhibition [5],IC50 (A549/SAHA) [µM],EC50 [8] [µM],SMILES,IC50 [1] [µM],IC50 [3] [µM],IC50 (A549) [µM],IC50 (KB [6]) [µM],IC50 (KB [7]) [µM],IC50 (HGC-27) [µM],IC50 (DU-145) [µM]
6.7,Dose-dependent effect,Dose-dependent effect,Dose-dependent effect,3.8,0.0195,C=C(c1ccc(C(=O)NO)cc1)c1cc2c(cc1C)C(C)(C)CCC2(C)C,17.4,24.1,9.4,6.1,16.8,8.6,14.1
,,,,,,C=C(c1ccc(C(=O)O)cc1)c1cc2c(cc1C)C(C)(C)CCC2(C)C [BEXAROTENE],192,73.3,,8.8,46.3,32.7,61.6
,,,,,,O=C(CCCCCCC(=O)Nc1ccccc1)NO [VORINOSTAT],,,,,,,27.2
